The record followed here is the EternaBench riboswitch data.

The test system of the data set is MS2 coat protein. Put plainly: apparent Kd, MS2 coat protein; higher = weaker binding; RNA-MaP array; FMN 200 µM where present. The method, boiled down:
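Stalled E. coli RNA polymerase transcribed each design on Illumina sequencing-chip clusters. The clusters were titrated with SNAP-549-labelled MS2 coat protein, starting at 0.7 or 1.5 nM and doubling up to 3 µM, first without ligand and then with constant ligand, in 100 mM Tris-HCl pH 7.5, 80 mM KCl, 4 mM MgCl2, BSA, DTT, yeast tRNA and Tween-20. Green signal was normalised to red-channel RNA signal and to the control-cluster median Fmax. The apparent Kd is the median of filtered binding-curve fits made for each cluster.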

Setting [1] is: designed as: OFF switch for flavin mononucleotide, no ligand.
[2] abbreviates: ligand present: flavin mononucleotide, designed as: OFF switch for flavin mononucleotide.
The mark [3] stands for this setting: designed as: ON switch for flavin mononucleotide, no ligand.
The mark [4] stands for this setting: ligand present: flavin mononucleotide, designed as: ON switch for flavin mononucleotide.

In the case of “UGCUGGUGACAGCAUCCAUCAAAACAUGAGGAUCACCCAUGUAGAAGGCUGUACGGUUACCGUACAGAGGAUAUACAAUGAUGU”, the apparent Kd (usually the concentration giving half-maximal binding under the conditions of the assay) runs as follows: under setting [1], 13.2 nM; under setting [2], 23.6 nM.
As for “GCCUUAUCCGUCAGGAUAUACAUUUGUUAGUUGUUGUAGAAGGGACAUGAGGAUCACCCAUGUACAUUACAUUG”, the “apparent Kd” value was 19.4 nM under setting [1] and 22.4 nM under setting [2].
“CAUGUCCUCACAGGAUAUGCACCACUUUGUGGUGCAGAAGGGUGGAAACAUGAGGAUCACCCAUGUGGACAUGAUAUAUUUAAG”: the “apparent Kd” value is, setting by setting: under setting [3], 142 nM; under setting [4], 24.8 nM.
The corresponding values for “UGUUGUAUUACAGGAUAUCUAGUUUUUUUAUUUAGAGAAGGGUAUUCACAUGAGGAUCACCCAUGUAUAUACGAGGAAGUUGUG” are 46.6 nM and 56.1 nM.
For “GCAGCAAUCUAAAACAUGAGGAUCACCCAUGUCGAGAGAUAUGAGGAUAUGCAUCGGAUGAAGAUGCAGAAGGCAUUGUGCUGC”, the “apparent Kd” value runs as follows: under setting [3], 8.66 nM; under setting [4], 6.35 nM.
Take “CGCCAGUGAGGAUAUCCAUCUGGAUCAGACUAGAUCCUGAUGGAGAAGGCACAUGAGGAUCACCCAUGUCGGCG”: the “apparent Kd” value runs as follows: under setting [1], 18.5 nM; under setting [2], 19.5 nM.
“CUACCUUAUGAGAAGGCGAUCAUGAAACAUGAUCGAGGAUAUCAUGUAAACAUGAGGAUCACCCAUGUAUGGGUAUUAUGGUAC”: the “apparent Kd” value under setting [3] was determined as 98.5 nM and the “apparent Kd” value under setting [4] amounted to 27.3 nM.
The corresponding values for “UGUUGUAUUACAGGAUAUCUAAUAUUUUUAUUUAGAGAAGGGUAUUCACAUGAGGAUCACCCAUGUAUAUACGAGGAAGUUGUG” are 34.3 nM and 38.1 nM.
The corresponding values for “CGAAGUCCGUAGAAGGGUGACAUGAGGAUCACCCAUGUGCGAGCCGAGGGAGUCAGCGGCUCGCCACAGGAUAUACGGAUCACG” are 17.1 nM and 61.8 nM.
As to “UGAUAGGACAGAGGAUAUACGGAUAGGAUCUACUAUCAAACAGGUCCUACAUGAGGAUCACCCAUGUAGAAGGCUGUCCUAUCU”, the “apparent Kd” value reads like this: under setting [1], 22.9 nM; under setting [2], 111 nM.
The matching figures for “UCGCUGCGAGGAUAUACAUGAGGAUCACCCAUGUACGGGUCCGGGUUUUCGUCCAUUAGUAGAAGGCGCAGUGA”: 156 nM and 60.6 nM.
The corresponding values for “GGAUAGGACAGAGGAUAUAGGUGCUAGAGAUACUAGCAAAAUUUCCUCACAUGAGGAUCACCCAUGUAGAAGGCUGUCCUAUCG” are 11.5 nM and 25.4 nM.
The corresponding values for “UCACGGGUUUGAGGAUAUAUUAUUAUUAUUUAAAUAGAAGGCAAAGAAAUUGUUAUUUCACUAUACAUGAGGAUCACCCAUGUU” are 25.4 nM and 23.4 nM.
For the sequence “GCUAGUAUUGCAGGAUAUUGAGAUUAAUUAAGGCAAGAAGGGCAUUACAUGAGGAUCACCCAUGUUUUCCUUAGUCAUACUAGC”, the “apparent Kd” value is, setting by setting: under setting [1], 7.12 nM; under setting [2], 7.4 nM.
The matching figures for “UUAUGAGAGCAGGAUAUCUUAUUUUUUUUUUAAAGAGAAGGGCUCACAUGAGGAUCACCCAUGUGGUCCUAGAU”: 42.8 nM and 75.6 nM.
The corresponding values for “GAUAGGACAGAGAAGGUACGUGCUAGAGAUACUAGCAAAAUACCUCAACAUGAGGAUCACCCAUGUAAGGAUAUCUGUCCUAUC” are 5.7 nM and 6.19 nM.
The matching figures for “UUGCCCGCCGGAGGAUAUCUACUCUGUGGUGCACUGCGUUUGCAAUACAUGAGGAUCACCCAUGUAGAGAAGGCCGAGGGCACA”: 318 nM and 48.3 nM.
Turning to “UGGUACAUCAUAGGAUAUCGUGUGUAAACAUGAGGAUCACCCAUGUCAUACGAGAGUAUGUCGAUCGAGAAGGGUGAUGUACCU”, the “apparent Kd” value under setting [3] turned out to be 75.2 nM and the “apparent Kd” value under setting [4] is 25.8 nM.
On to “UGAUAGGACAGAGGAUAUACGUGCUAGAGAUACUAGCAAAGUUUCCUCACAUGAGGAUCACCCAUGUAGAAGGCUGUCCUAUCU”, for which the “apparent Kd” value reads like this: under setting [1], 24.9 nM; under setting [2], 521 nM.
Turning to “AAUGAGCAGUAGAAGGCAUGUCUACGGACAUGAGGAUCACCCAUGUAGUGAAUCCGAAAGGAGCAUGAGGAUAUACUGCUCUAA”, the “apparent Kd” value runs as follows: under setting [3], 143 nM; under setting [4], 27.3 nM.
For the sequence “AUGACAUGCAGAGCGCAACGGCGUACAUGAGGAUCACCCAUGUAGGAUAUACUACACAAAGUGUAGUAGAAGGACAUGCGACGG”, the “apparent Kd” value is, setting by setting: under setting [1], 30.8 nM; under setting [2], 50.8 nM.
For the sequence “ACAUAGUAAGGAUAUGCUGCUCGUCACUUGCGUGAUGAGUAGCAGAAGGUACAUGAGGAUCACCCAUGUAAAGA”, the “apparent Kd” value was found to be 30.1 nM under setting [1] and 20.3 nM under setting [2].
On to “GAGUGACAUGAGGAUCACCCAUGUGAGGAUAUCGGACGGACCUAGUUAGCUUCCGCCGCGAGAAGGCACAUCGG”, for which the “apparent Kd” value by setting is: under setting [1], 121 nM; under setting [2], 45.8 nM.
With “UGGUACAUGGGAGGAUAUGGGAAGAUACAUGAGGAUCACCCAUGUUUAAGAAUGCCGAGAGGCAACUAGAAGGCCCAUGUACCU”, the “apparent Kd” value runs as follows: under setting [3], 1090 nM; under setting [4], 45.8 nM.
For the sequence “UCGGCGCGAGGAUAUACGUUUGCUUUUUUUUGUUUUUGUGUACAUGAGGAUCACCCAUGUAGAAGGCGCGCCGC”, the “apparent Kd” value under setting [1] came out at 18.1 nM and the “apparent Kd” value under setting [2] amounted to 24.9 nM.
The corresponding values for “UAGUAUAAGGGCAUUAAACAUGAGGAUCACCCAUGUACAAUAGAGGAUAUGCAUUUCAGUUUAGAGUAGAAGGUUAGAGAAUAU” are 35.6 nM and 41.1 nM.
Regarding “AAUAACCAAGGAUAUACAUGAGGAUCACCCAUGUGGCGUCUGCGAGCUACAUCCCUUAGUAGAAGGUGGACCAG”, the “apparent Kd” value is 23.4 nM under setting [1] and 27 nM under setting [2].
For “AGCGAGAUAGGCAAGGAUAUGCUGGGUUUCACAUGAGGAUCACCCAUGUCAUAGGUAAUGUCCGAGCAGAAGGUGCAUUCUCUUU”, the “apparent Kd” value by setting is: under setting [3], 171 nM; under setting [4], 21.7 nM.
Consider “GUCAGCUCGUCAGGAUAUACGUCACUGCUUCGGCAGUGUGGUAAGAUCACAUGAGGAUCACCCAUGUAGAAGGGACGAGCUGAC”, for which the “apparent Kd” value came out at 13.7 nM under setting [1] and 252 nM under setting [2].
As to “CGAUCGGAAGGAUAUACACCUCACGUCAAACGGACAACCGGACAUGAGGAUCACCCAUGUAGAAGGUCCAAAAU”, the “apparent Kd” value reads like this: under setting [1], 72.6 nM; under setting [2], 238 nM.
On to “CAGUACUGAGGAUAUACAUGAGGAUCACCCAUGUCCCAAAAGUAGGAUACUACUAUUAGUAGAAGGCAGUACUG”, for which the “apparent Kd” value runs as follows: under setting [1], 37.4 nM; under setting [2], 323 nM.
“GUUUGAUGAGGAUAUCGAGGUUAGUACAUGAGGAUCACCCAUGUUAUCCAGGUGUCGGUUCGAGAAGGUAUUGGAC”: the “apparent Kd” value runs as follows: under setting [1], 18.4 nM; under setting [2], 38.1 nM.
Regarding “CGGUACUUAGGAUAUACAUGAGGAUCACCCAUGUAGAGAAGGUGGGUGCCGUCCUGUAGUAGAAGGAAGAAUCG”, the “apparent Kd” value under setting [1] amounted to 46.9 nM and the “apparent Kd” value under setting [2] was 55.8 nM.
In the case of “GGAAGGUGAGGAUAUACAAUGACGGAAACGUCAGGUGAGAGACAUGAGGAUCACCCAUGUAGAAGGCACGGAGA”, the “apparent Kd” value was found to be 73.7 nM under setting [1] and 730 nM under setting [2].
“UAAAUAAUGUAAGGAUAUACAUGAGGAAUUCUCGUAGAAGGUACAUGACAUGAGGAUCACCCAUGUAUCGCUCAGUAGAGCGUA”: the “apparent Kd” value was 152 nM under setting [3] and 311 nM under setting [4].
Take “CAAUUUAUAACAGGAUAUAUAAUACAAUAGUUAAUAGAAGGGUUUAAUACAUGAGGAUCACCCAUGUCAUGUGUCAUAAUUACC”: the “apparent Kd” value amounted to 34.8 nM under setting [1] and 30.5 nM under setting [2].
With “GUAUAUAGUGUGAGGAUAUGCUGGUCCUUGGAUCAGCAGAAGGCACAUGAGGAUCACCCAUGUAGUUUAUUUUG”, the “apparent Kd” value is, setting by setting: under setting [1], 18.4 nM; under setting [2], 65.7 nM.
Take “ACAUGAGGAUCACCCAUGUGGAGUGAAGAAGGUGGUUACUUAAGACUCUUCCAUGUACUUAGGACUGAGGAUAUUCUAAUAUUU”: the “apparent Kd” value under setting [3] was 53.8 nM and the “apparent Kd” value under setting [4] came to 30.5 nM.
In the case of “ACAUGAGGAUCACCCAUGUGAAAAGAAUGGCUGACACAGAGAUAGGAUAUAUGUGCAUAUCUAACGUAGAAGGGUCAUGACUGG”, the “apparent Kd” value under setting [1] was found to be 33.3 nM and the “apparent Kd” value under setting [2] came out at 36.4 nM.
For the sequence “GGUCGUCACAUAUACAUGAGGAUCACCCAUGUCAAAAGACAUGAGGAUAUGGAUAAUAAUAUAAACCAGAAGGCAUGGACGACC”, the “apparent Kd” value under setting [3] is 961 nM and the “apparent Kd” value under setting [4] worked out at 59.6 nM.
Take “GGGUGCUCACCGCCUUAACAUGAGGAUCACCCAUGUGGAGUGCAGGAUAUACGUUUCUAUCAUACGUAGAAGGGCACCGCGCAG”: the “apparent Kd” value by setting is: under setting [1], 5.59 nM; under setting [2], 5.03 nM.
For “GGUCCAUCAUGAGGAUAUGGCACCUUAUUGGUGCCAGAAGGCAUGUCUCUUGACAUGAGGAUCACCCAUGUAAUAAAUUGGACC”, the “apparent Kd” value runs as follows: under setting [3], 915 nM; under setting [4], 125 nM.
On to “AAGAAGUGAGGAUAUACGCGAACAAAAAAAAAAAAGAAAGCGUAGAAGGCACAUGAGGAUCACCCAUGUCAAAA”, for which the “apparent Kd” value is 26.1 nM under setting [1] and 27.3 nM under setting [2].
The matching figures for “ACUUGUUACUUAUUCAUUGAUUUGUAGGAUAUACGUACAUGAGGAUCACCCAUGUUACAUGUUAUGUAGAAGGACAUCUAAUUU”: 12.2 nM and 12.6 nM.
Consider “UCGACGAAAGUCGAACGAUGUAGCAGAAGGACAUGAGGAUCACCCAUGUCAGCUGUAACAGCCAUGUAGGAUAUGCUACAUCGG”, for which the “apparent Kd” value under setting [1] came out at 4.43 nM and the “apparent Kd” value under setting [2] amounted to 5.37 nM.
The matching figures for “AUUUCAUUCCUUCGACCAUUACCGAGAAGGGUCCACAUGAGGAUCACCCAUGUGGUCCUGAGCGGACAGGAUAUCGGAGUCGGG”: 18.2 nM and 17.7 nM.
The matching figures for “CUUUCGUGAGGAUAUCAGUAGUAAAAAAAUAAAAUUACUACUGAGAAGGCACAUGAGGAUCACCCAUGUUCCUC”: 21.8 nM and 143 nM.
For the sequence “GUGCACAUUCGAGGAUAUCGGAGAGAGAUCAUUCGAGAAGGCGAUUCAUGAUGUAUUAUCCUGGACAUGAGGAUCACCCAUGUG”, the “apparent Kd” value runs as follows: under setting [3], 361 nM; under setting [4], 107 nM.
